Assay results as given in ChEMBL document CHEMBL1134531, “Peptide analogues of a subdominant epitope expressed in ebv-associated tumors: synthesis and immunological activity” (J Med Chem, 2001).
Residues, ends and D or L forms follow the SMILES beside them. *: point of attachment. X3 = OC[C@H]1O[C@H](*)[C@H](O)[C@H](O)[C@@H]1O

How the values were obtained:
[1] = Half life to evaluate susceptibility to enzymatic hydrolysis by incubating at 37 degree C in human plasma; format: ADME
In short: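 Peptide (5 mg in acetonitrile/H₂O 1:1, 50 μL) mixed into 0.5 mL heparinized human plasma and incubated at 37 °C for up to 360 min. Ethanol added to stop the reaction, then centrifugation and RP-HPLC of the supernatant. Half-life obtained by least-squares linear regression of log nonapeptide concentration against time, with at least five time points.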

[2] = Half life to evaluate susceptibility to enzymatic hydrolysis by incubating at 37 degree C in culture medium.; format: ADME
In short: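 Peptide (5 mg in acetonitrile/H₂O 1:1, 50 μL) added to 0.5 mL RPMI containing 10% fetal calf serum and incubated at 37 °C for up to 360 min. Reaction stopped with ethanol and centrifuged, then supernatant analysed by RP-HPLC. T1/2 taken from a least-squares linear regression of log nonapeptide concentration versus time, using at least five points.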

Compound	half-life [1] [h]	half-life [2] [h]
CSCC[C@@H](NC(=O)[C@@H](NC(=O)[C@H](CC(C)C)NC(=O)[C@H](CC(C)C)NC(=O)CNC(=O)[C@H](C)NC(=O)[C@H](CC(C)C)NC(=O)[C@@H](N)Cc1ccc(O)cc1)[C@@H](C)O)C(=O)N[C@H](C(=O)O)C(C)C	0.597	> 6
CSCC[C@H](NC(=O)[C@@H](NC(=O)[C@H](CC(C)C)NC(=O)[C@H](CC(C)C)NC(=O)CNC(=O)[C@H](C)NC(=O)[C@H](CC(C)C)NC(=O)[C@@H](N)Cc1ccc(O)cc1)[C@@H](C)O)C(=O)N[C@H](C(=O)O)C(C)C	0.212	1.37
CSCC[C@H](NC(=O)[C@@H](NC(=O)[C@H](CC(C)C)NC(=O)[C@H](CC(C)C)NC(=O)CNC(=O)[C@H](C)NC(=O)[C@H](CC(C)C)NC(=O)[C@@H](N)Cc1ccc(O)cc1)[C@@H](C)O)C(=O)N[C@@H](C(=O)O)C(C)C	4.53	> 6
CSCC[C@H](NC(=O)[C@@H](NC(=O)[C@H](CC(C)C)NC(=O)[C@H](CC(C)C)NC(=O)CNC(=O)[C@H](C)NC(=O)[C@H](CC(C)C)NC(=O)[C@@H](N)Cc1ccc(O)cc1)[C@@H](C)O[C@H]1O[C@H](CO)[C@@H](O)[C@@H](O)[C@H]1O)C(=O)N[C@H](C(=O)O)C(C)C (H-YLAGLLT(X3)MV-OH)	1.01	> 6
CSCC[C@H](NC(=O)[C@@H](NC(=O)[C@H](CC(C)C)NC(=O)[C@H](CC(C)C)NC(=O)CNC(=O)[C@H](C)NC(=O)[C@H](CC(C)C)NC(=O)[C@@H](N)Cc1ccc(O)cc1)[C@@H](C)O)C(=O)N(CC(=O)O)C(C)C (HELM PEPTIDE1{Y.L.A.G.L.L.T.M.[CC(C)N(CC(=O)O)[*:1]]}$$$$V2.0)	> 6	> 6
CSCC[C@H](NC(=O)[C@@H](NC(=O)[C@H](CC(C)C)NC(=O)[C@H](CC(C)C)NC(=O)CNC(=O)[C@H](C)NC(=O)[C@H](CC(C)C)NC(=O)[C@@H](N)Cc1ccc(O)cc1)[C@@H](C)O)C(=O)N[C@H](CO)C(C)C (HELM PEPTIDE1{Y.L.A.G.L.L.T.M.[CC(C)[C@@H](CO)N[*:1]]}$$$$V2.0)	1.66	> 6
CSCC[C@H](NC(=O)[C@@H](NC(=O)[C@H](CC(C)C)NC(=O)[C@H](CC(C)C)NC(=O)CNC(=O)[C@H](C)NC(=O)[C@H](CC(C)C)NC(=O)[C@@H](N)Cc1ccc(O)cc1)[C@@H](C)O)C(=O)N(C)[C@H](C(=O)O)C(C)C (HELM PEPTIDE1{Y.L.A.G.L.L.T.M.[meV]}$$$$V2.0)	> 6	> 6
CC(C)C[C@H](NC(=O)CNC(=O)[C@H](C)NC(=O)[C@H](CC(C)C)NC(=O)[C@@H](N)Cc1ccc(O)cc1)C(=O)N[C@@H](CC(C)C)C(=O)N[C@H](C(=O)N[C@@H](CC[S+](C)[O-])C(=O)N[C@H](C(=O)O)C(C)C)[C@@H](C)O (some centres not stated) (HELM PEPTIDE1{Y.L.A.G.L.L.T.[CS(=O)CC[C@H](N[*:1])C(=O)[*:2]].V}$$$$V2.0)	0.522	1.56
CSCCN(CC(=O)N[C@H](C(=O)O)C(C)C)C(=O)[C@@H](NC(=O)[C@H](CC(C)C)NC(=O)[C@H](CC(C)C)NC(=O)CNC(=O)[C@H](C)NC(=O)[C@H](CC(C)C)NC(=O)[C@@H](N)Cc1ccc(O)cc1)[C@@H](C)O (HELM PEPTIDE1{Y.L.A.G.L.L.T.[CSCCN(CC(=O)[*:2])[*:1]].V}$$$$V2.0)	0.86	> 6
CSCC[C@@H](CN[C@H](C(=O)O)C(C)C)NC(=O)[C@@H](NC(=O)[C@H](CC(C)C)NC(=O)[C@H](CC(C)C)NC(=O)CNC(=O)[C@H](C)NC(=O)[C@H](CC(C)C)NC(=O)[C@@H](N)Cc1ccc(O)cc1)[C@@H](C)O (HELM PEPTIDE1{Y.L.A.G.L.L.T.[CSCC[C@@H](CN[C@H](C(=O)O)C(C)C)N[*:1]]}$$$$V2.0)	5.07	> 6
H-YLAGLLTMV-NH2	0.657	> 6
